Results published in ChEMBL document CHEMBL4145669 (J Med Chem, 2018).
Square brackets hold non-standard residues; d marks the D form. Peptide text beside a SMILES is read from it. hPhe = N[C@@H](CCc1ccccc1)C(=O)O; Nle = CCCC[C@H](N)C(=O)O

How the values were obtained:
[1] = biological target: Melanocyte-stimulating hormone receptor (Mus musculus, UniProt Q01727); experiment: Agonist activity at mouse MC1R expressed in HEK293 cells incubated for 2 hrs by AlphaScreen cAMP assay; assay type: functional, cell-based
Method in brief: (§1)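 HEK293 cells stably expressing mouse MC1R, about 90% confluent, were detached with Versene and suspended at 10,000 cells/μL in stimulation buffer (HBSS, 0.5 mM IBMX, 5 mM HEPES, 0.1% BSA, pH 7.4) with anti-cAMP acceptor beads. Compound was added for 2 h at room temperature in the dark, then donor beads/biotinylated cAMP in lysis buffer for 2 h, followed by AlphaScreen read. Doses went up to 100 μM in duplicate wells, ≥3 experiments. EC50 came from nonlinear regression, with efficacy as a percent of NDP-MSH.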

[2] = biological target: Melanocyte-stimulating hormone receptor (Mus musculus) (UniProt Q01727); experiment: Agonist activity at mouse MC1R expressed in HEK293 cells at 100 uM incubated for 2 hrs by AlphaScreen cAMP assay relative to NDP-MSH; assay type: functional, cell-based; method in brief: as §1
Melanocortin receptor 5 = Melanocortin receptor 5 (Mus musculus, UniProt P41149); experiment: Inverse agonist activity at mouse MC5R expressed in HEK293 cells incubated for 2 hrs by AlphaScreen cAMP assay; assay type: functional, cell-based
Method in brief: (§2)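 In the mouse MC5R HEK293 stable line, cells in IBMX-containing stimulation buffer with anti-cAMP acceptor beads were exposed to compound at up to 100 μM for 2 h at room temperature in the dark. Donor beads/biotinylated cAMP were then added for 2 h before AlphaScreen reading. Signal was normalized to basal response to give a percent difference from basal. Duplicate wells, ≥3 independent experiments.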

[3] = biological target: Melanocortin receptor 5 (Mus musculus) (UniProt P41149); experiment: Inverse agonist activity at mouse MC5R expressed in HEK293 cells at 100 uM incubated for 2 hrs by AlphaScreen cAMP assay; assay type: functional, cell-based; method in brief: as §2
[4] = biological target: Melanocortin receptor 3 (Mus musculus) (UniProt P33033); experiment: Agonist activity at mouse MC3R expressed in HEK293 cells at 100 uM incubated for 2 hrs by AlphaScreen cAMP assay relative to untreated control; assay type: functional, cell-based
[5] = biological target: Melanocortin receptor 4 (Mus musculus) (UniProt P56450); experiment: Agonist activity at mouse MC4R expressed in HEK293 cells at 100 uM incubated for 2 hrs by AlphaScreen cAMP assay relative to untreated control; assay type: functional, cell-based
Melanocortin receptor 3 = Melanocortin receptor 3 (Mus musculus, UniProt P33033); experiment: Antagonist activity at mouse MC3R expressed in HEK293 cells assessed as reduction in NDP-MSH-induced response incubated for 2 hrs by AlphaScreen cAMP assay based Schild analysis; assay type: functional, cell-based; conditions: read-out: pA2 (converted)
Melanocortin receptor 4 = Melanocortin receptor 4 (Mus musculus, UniProt P56450); experiment: Antagonist activity at mouse MC4R expressed in HEK293 cells assessed as reduction in NDP-MSH-induced response incubated for 2 hrs by AlphaScreen cAMP assay based Schild analysis; assay type: functional, cell-based; conditions: read-out: pA2 (converted)
Mus musculus = organism: Mus musculus; experiment: Selectivity index, ratio of pA2 for antagonist activity at mouse MC3R expressed in HEK293 cells to pA2 for antagonist activity at mouse MC4R expressed in HEK293 cells; assay type: cell-based
[6] = biological target: Melanocortin receptor 4 (Mus musculus) (UniProt P56450); experiment: Potency index, ratio of pA2 for test compound to pA2 for AGRP for antagonist activity at mouse MC4R expressed in HEK293 cells assessed as reduction in NDP-MSH-induced response incubated for 2 hrs by AlphaScreen cAMP assay based Schild analysis; assay type: functional, cell-based

Sequence of Melanocortin receptor 4 (Mus musculus) (P56450 whole entry): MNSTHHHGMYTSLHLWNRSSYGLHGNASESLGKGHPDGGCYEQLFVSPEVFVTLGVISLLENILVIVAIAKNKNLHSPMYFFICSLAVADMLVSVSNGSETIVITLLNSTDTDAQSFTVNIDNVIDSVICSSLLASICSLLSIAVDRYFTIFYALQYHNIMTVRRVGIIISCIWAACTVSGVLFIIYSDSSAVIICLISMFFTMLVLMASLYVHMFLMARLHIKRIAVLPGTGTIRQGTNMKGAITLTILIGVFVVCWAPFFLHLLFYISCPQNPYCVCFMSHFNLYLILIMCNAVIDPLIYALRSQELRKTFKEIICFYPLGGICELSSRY
Sequence of Melanocortin receptor 4 (P56450 whole entry): as above
Sequence of Melanocyte-stimulating hormone receptor (Mus musculus) (Q01727 whole entry, looked up): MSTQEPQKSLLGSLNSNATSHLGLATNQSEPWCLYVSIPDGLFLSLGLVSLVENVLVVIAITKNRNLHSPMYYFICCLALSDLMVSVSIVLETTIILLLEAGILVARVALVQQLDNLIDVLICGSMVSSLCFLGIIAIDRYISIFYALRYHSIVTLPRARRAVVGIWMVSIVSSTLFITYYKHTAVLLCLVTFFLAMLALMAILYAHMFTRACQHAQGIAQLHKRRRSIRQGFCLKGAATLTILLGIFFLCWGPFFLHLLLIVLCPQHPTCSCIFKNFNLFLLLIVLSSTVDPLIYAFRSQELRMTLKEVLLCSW
Sequence of Melanocyte-stimulating hormone receptor (Q01727 whole entry): as the sequence (Q01727 whole entry, looked up) above
Sequence of Melanocortin receptor 3 (P33033 whole entry): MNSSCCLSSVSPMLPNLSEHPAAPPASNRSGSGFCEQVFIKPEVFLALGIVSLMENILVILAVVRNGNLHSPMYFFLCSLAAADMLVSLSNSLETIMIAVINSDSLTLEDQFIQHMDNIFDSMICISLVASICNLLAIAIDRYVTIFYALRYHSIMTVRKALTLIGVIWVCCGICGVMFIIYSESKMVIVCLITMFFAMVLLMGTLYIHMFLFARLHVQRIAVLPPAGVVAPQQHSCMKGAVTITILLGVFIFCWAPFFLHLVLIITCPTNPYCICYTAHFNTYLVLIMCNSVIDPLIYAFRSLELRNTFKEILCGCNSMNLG
Sequence of Melanocortin receptor 3 (Mus musculus) (P33033 whole entry): as above
Sequence of Melanocortin receptor 5 (P41149 whole entry): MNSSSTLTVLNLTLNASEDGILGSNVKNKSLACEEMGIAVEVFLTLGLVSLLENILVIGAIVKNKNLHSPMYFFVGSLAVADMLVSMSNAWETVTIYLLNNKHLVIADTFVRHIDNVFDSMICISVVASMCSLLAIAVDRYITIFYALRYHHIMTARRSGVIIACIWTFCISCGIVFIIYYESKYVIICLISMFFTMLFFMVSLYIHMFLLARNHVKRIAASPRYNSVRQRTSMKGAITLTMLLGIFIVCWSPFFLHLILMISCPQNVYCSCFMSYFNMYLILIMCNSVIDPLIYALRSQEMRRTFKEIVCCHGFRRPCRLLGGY
Sequence of Melanocortin receptor 5 (Mus musculus) (P41149 whole entry): as above

`CCCC[C@@H]1NC(=O)[C@H](CO)NC(=O)[C@H](CC(N)=O)NC(=O)[C@H](CCc2ccccc2)NC(=O)[C@H](Cc2ccccc2)NC(=O)[C@H](CCCNC(=N)N)NC(=O)[C@@H]2CCCN2C(=O)[C@H]2CCCN2C1=O` (cyclo(RF[hPhe]NS[Nle][dP]P)) was tested, and the EC50 [1] was over 100000 nM, the Activity [2] was under 20% and the EC50 (Melanocortin receptor 5) was over 100000 nM. For the same molecule, the Activity [3] was under 20%, the Activity [4] was under 20% and the Activity [5] was under 20%. For the same molecule, the Kb (Melanocortin receptor 3) was 501 nM, the Kb (Melanocortin receptor 4) was 0.631 nM and the Ratio (Mus musculus) was 790. The Ratio [6] was 3 to 6.
